What was measured:
PC-3 [1] = assay: Cell cycle arrest in human PC3 cells assessed as accumulation at M phase at 1 uM after 24 hrs by propidium iodide staining-based FACS flow cytometric analysis (reference value: 3%); format: functional
Method in brief: (§1)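 PC-3 cells (1×10^6/well) exposed 24 h to test agent at 1, 5 or 10 μM. Cells washed twice in ice-cold PBS, fixed in 70% ethanol for 30 min, then treated with RNase A (0.1 mg/mL, 37 °C, 30 min). Propidium iodide staining 30 min on ice in the dark. DNA content read by flow cytometry with 488 nm excitation and doublet discrimination, 10,000 events.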

PC-3 [2] = assay: Cell cycle arrest in human PC3 cells assessed as accumulation at subG1 phase after 24 hrs by propidium iodide staining-based FACS flow cytometric analysis; format: functional; method in brief: as §1
PC-3 [3] = assay: Antiproliferative activity against human PC3 cells after 48 hrs by sulforhodamine B assay; format: functional, cell-based; conditions: PC-3, 48 h
PC-3 [4] = assay: Cell cycle arrest in human PC3 cells assessed as accumulation at M phase at 5 uM after 24 hrs by propidium iodide staining-based FACS flow cytometric analysis (reference value: 3%); format: functional; method in brief: as §1
PC-3 [5] = assay: Cell cycle arrest in human PC3 cells assessed as accumulation at subG1 phase at 1 uM after 24 hrs by propidium iodide staining-based FACS flow cytometric analysis (reference value: 13.1%); format: functional; method in brief: as §1
A549 = assay: Antiproliferative activity against human A549 cells after 48 hrs by sulforhodamine B assay; format: functional, cell-based; conditions: A549, 48 h
PC-3 [6] = assay: Cell cycle arrest in human PC3 cells assessed as accumulation at subG1 phase at 10 uM after 24 hrs by propidium iodide staining-based FACS flow cytometric analysis (reference value: 13.1%); format: functional; method in brief: as §1
HCT-116 = assay: Antiproliferative activity against human HCT116 cells after 48 hrs by sulforhodamine B assay; format: functional, cell-based; conditions: HCT-116, 48 h
PC-3 [7] = assay: Cell cycle arrest in human PC3 cells assessed as accumulation at G0/G1 phase at 5 uM after 24 hrs by propidium iodide staining-based FACS flow cytometric analysis (reference value: 68.2%); format: functional; method in brief: as §1
PC-3 [8] = assay: Cell cycle arrest in human PC3 cells assessed as accumulation at S phase at 10 uM after 24 hrs by propidium iodide staining-based FACS flow cytometric analysis (reference value: 8.5%); format: functional; method in brief: as §1
HEp-2 = assay: Antiproliferative activity against human Hep2 cells after 48 hrs by sulforhodamine B assay; format: functional, cell-based; conditions: HEp-2, 48 h
PC-3 [9] = assay: Cell cycle arrest in human PC3 cells assessed as accumulation at G0/G1 phase at 10 uM after 24 hrs by propidium iodide staining-based FACS flow cytometric analysis (reference value: 68.2%); format: functional; method in brief: as §1
MCF7 = assay: Antiproliferative activity against human MCF7 cells after 48 hrs by sulforhodamine B assay; format: functional, cell-based; conditions: MCF7, 48 h
PC-3 [10] = assay: Cell cycle arrest in human PC3 cells assessed as accumulation at subG1 phase at 5 uM after 24 hrs by propidium iodide staining-based FACS flow cytometric analysis (reference value: 13.1%); format: functional; method in brief: as §1
THP-1 = assay: Antiproliferative activity against human THP1 cells after 48 hrs by sulforhodamine B assay; format: functional, cell-based; conditions: THP-1, 48 h
PC-3 [11] = assay: Cell cycle arrest in human PC3 cells assessed as accumulation at G0/G1 phase at 1 uM after 24 hrs by propidium iodide staining-based FACS flow cytometric analysis (reference value: 68.2%); format: functional; method in brief: as §1
PC-3 [12] = assay: Cell cycle arrest in human PC3 cells assessed as accumulation at S phase at 1 uM after 24 hrs by propidium iodide staining-based FACS flow cytometric analysis (reference value: 8.5%); format: functional; method in brief: as §1
PC-3 [13] = assay: Cell cycle arrest in human PC3 cells assessed as accumulation at S phase at 5 uM after 24 hrs by propidium iodide staining-based FACS flow cytometric analysis (reference value: 8.5%); format: functional; method in brief: as §1
PC-3 [14] = assay: Cell cycle arrest in human PC3 cells assessed as accumulation at M phase at 10 uM after 24 hrs by propidium iodide staining-based FACS flow cytometric analysis (reference value: 3%); format: functional; method in brief: as §1
[15] = target: Transcription factor p65 (Homo sapiens) (UniProt Q04206); assay: Inhibition of NFkappaB p65 in nuclear extract of human PC3 cells assessed as reduction in binding to consensus DNA sequence at 1 uM after 24 hrs relative to control; format: cell-based; conditions: PC-3
Method in brief: (§2)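 PC-3 cells (5×10^6) treated 24 h at varied concentrations. Nuclear extract made by hypotonic lysis (HEPES/KOH pH 7.9) followed by high-salt extraction. Nuclear protein (20 µg) incubated overnight at 4 °C in wells carrying immobilized NF-κB DNA consensus element, then anti-p65 primary antibody 1 h and HRP secondary 1 h. Substrate 30 min, OD 450 nm, normalized to untreated control = 100%.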

[16] = target: Transcription factor p65 (Homo sapiens) (UniProt Q04206); assay: Inhibition of NFkappaB p65 in nuclear extract of human PC3 cells assessed as reduction in binding to consensus DNA sequence at 5 uM after 24 hrs relative to control; format: cell-based; conditions: PC-3; method in brief: as §2
[17] = target: Transcription factor p65 (Homo sapiens) (UniProt Q04206); assay: Inhibition of NFkappaB p65 in nuclear extract of human PC3 cells assessed as reduction in binding to consensus DNA sequence at 10 uM after 24 hrs relative to control; format: cell-based; conditions: PC-3; method in brief: as §2
[18] = target: Transcription factor p65 (Homo sapiens) (UniProt Q04206); assay: Inhibition of NFkappaB p65 in nuclear extract of human PC3 cells assessed as reduction in binding to DNA response element after 24 hrs; format: cell-based; conditions: PC-3; method in brief: as §2

Chain of Transcription factor p65 (Homo sapiens) (Q04206 whole entry): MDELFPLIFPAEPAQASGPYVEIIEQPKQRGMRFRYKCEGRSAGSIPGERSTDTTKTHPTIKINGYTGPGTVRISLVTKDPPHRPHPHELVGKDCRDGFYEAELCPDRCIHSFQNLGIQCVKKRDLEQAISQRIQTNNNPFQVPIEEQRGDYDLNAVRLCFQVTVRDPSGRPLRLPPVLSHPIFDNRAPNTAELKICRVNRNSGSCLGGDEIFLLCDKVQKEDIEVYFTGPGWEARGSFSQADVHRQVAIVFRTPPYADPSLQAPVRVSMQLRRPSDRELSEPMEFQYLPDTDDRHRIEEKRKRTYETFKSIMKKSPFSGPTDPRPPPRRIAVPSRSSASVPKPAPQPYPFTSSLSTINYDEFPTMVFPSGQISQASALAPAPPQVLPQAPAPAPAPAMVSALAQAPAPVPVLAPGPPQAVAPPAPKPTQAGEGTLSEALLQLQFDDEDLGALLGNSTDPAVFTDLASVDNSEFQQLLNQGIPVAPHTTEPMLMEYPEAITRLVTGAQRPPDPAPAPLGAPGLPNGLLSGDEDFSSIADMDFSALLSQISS

Row | IC50 (PC-3 [3]) | IC50 (A549) | IC50 (HCT-116) | IC50 (MCF7) | IC50 (THP-1) | Structure (SMILES) | Activity (PC-3 [1]) | Activity (PC-3 [2]) | Activity (PC-3 [4]) | Activity (PC-3 [5]) | Activity (PC-3 [6]) | Activity (PC-3 [7]) | Activity (PC-3 [8]) | IC50 (HEp-2) | Activity (PC-3 [9]) | Activity (PC-3 [10]) | Activity (PC-3 [11]) | Activity (PC-3 [12]) | Activity (PC-3 [13]) | Activity (PC-3 [14]) | other results
1 | 0.1 µM | 100 µM | 100 µM | 0.8 µM | 0.3 µM | CC1=C2[C@H]3OC(=O)C4(C[C@H](c5ccc(Br)cc5)N(c5ccccc5)O4)[C@@H]3CC[C@@]2(C)C=CC1=O (some centres not stated) | 1.6% | Dose-dependent effect | 0.8% | 33.8% | 42.8% | 55.8% | 4.9% | 100 µM | 53.2% | 34.7% | 55.3% | 4.2% | 4.4% | 1.3% | –
2 | 0.01 µM | 31 µM | 37 µM | 0.3 µM | 0.5 µM | CC1=C2[C@H]3OC(=O)C4(C[C@@H](c5ccc(Br)cc5)N(c5ccccc5)O4)[C@@H]3CC[C@@]2(C)C=CC1=O (some centres not stated) | 2% | Dose-dependent effect | 1.2% | 25.6% | 67.9% | 43.5% | 0.4% | 65 µM | 3.1% | 39.7% | 60.9% | 6.2% | 4.5% | 0.4% | inhibition [15]: 20%; inhibition [16]: 43%; inhibition [17]: 57%; inhibition [18]: Dose-dependent effect
